{"source": "ChEMBL document CHEMBL5303300", "about": "“EUbOPEN Chemogenomics Library - Multiplex” (2023)", "system": "Fibroblast", "assay": "Multiplex assay against human fibroblast", "format": "toxicity, cell-based", "conditions": "number of replicates 2", "in_short": "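Cells stained live at seeding with Hoechst33342, BioTracker Green Microtubule Cytoskeleton Dye, MitoTracker Red and Annexin V Alexa Fluor 680 were imaged on a CQ1 microscope at 37°C and 5% CO2 after compound addition. Their classification by CellPathfinder machine-learning gating ran from Hoechst high-intensity objects versus normal cells, to healthy, pyknosed or fragmented nuclei among normal cells, to mitotic or apoptotic among pyknosed cells. Tubulin, mitochondrial-mass and membrane-permeability phenotypes are per cents of healthy-nucleus cells.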", "key": {"[1]": {"conditions": "12 h, 1 µM, compound concentration 1 uM"}, "[2]": {"conditions": "12 h, 10 µM, compound concentration 10 uM"}, "[3]": {"conditions": "24 h, 1 µM, compound concentration 1 uM"}, "[4]": {"conditions": "24 h, 10 µM, compound concentration 10 uM"}, "[5]": {"conditions": "48 h, 1 µM, compound concentration 1 uM"}, "[6]": {"conditions": "48 h, 10 µM, compound concentration 10 uM"}}, "note": "Several values for one entry are separate records, joined by “and”; a condition that tells them apart may be missing. Identical values can stand only once.", "data": [{"smiles": "N=C(N)NCCC[C@H](NC(=O)COCC(c1ccccc1)c1ccccc1)C(=O)O.O=C(O)C(F)(F)F", "values": [{"measurement": "Population Apoptotic (%)", "setting": "[1]", "result": "42% and 45%"}, {"measurement": "Population Fragmented Nuclei (%)", "setting": "[1]", "result": "6% and 9%"}, {"measurement": "Population Healthy Nuclei (%)", "setting": "[1]", "result": "71% and 75%"}, {"measurement": "Population Hoechst High Intensity Objects (%)", "setting": "[1]", "result": 0, "unit": "%"}, {"measurement": "Population Membrane Permeable-Phenotype (%)", "setting": "[1]", "result": "5% and 3%"}, {"measurement": "Population Mitochondria Different-Phenotype (%)", "setting": "[1]", "result": "0% and 4%"}, {"measurement": "Population Mitotic Cells (%)", "setting": "[1]", "result": "57% and 54%"}, {"measurement": "Population Normal (%)", "setting": "[1]", "result": 100, "unit": "%"}, {"measurement": "Population Pyknosed Nuclei (%)", "setting": "[1]", "result": "22% and 14%"}, {"measurement": "Population Tubulin-Different-Phenotype (%)", "setting": "[1]", "result": "17% and 12%"}, {"measurement": "Total Cell Count", "setting": "[1]", "result": "172 and 221"}, {"measurement": "Population Apoptotic (%)", "setting": "[2]", "result": "38% and 55%"}, {"measurement": "Population Fragmented Nuclei (%)", "setting": "[2]", "result": "9% and 10%"}, {"measurement": "Population Healthy Nuclei (%)", "setting": "[2]", "result": "79% and 71%"}, {"measurement": "Population Hoechst High Intensity Objects (%)", "setting": "[2]", "result": 0, "unit": "%"}, {"measurement": "Population Membrane Permeable-Phenotype (%)", "setting": "[2]", "result": "8% and 4%"}, {"measurement": "Population Mitochondria Different-Phenotype (%)", "setting": "[2]", "result": 0, "unit": "%"}, {"measurement": "Population Mitotic Cells (%)", "setting": "[2]", "result": "61% and 44%"}, {"measurement": "Population Normal (%)", "setting": "[2]", "result": 100, "unit": "%"}, {"measurement": "Population Pyknosed Nuclei (%)", "setting": "[2]", "result": "11% and 18%"}, {"measurement": "Population Tubulin-Different-Phenotype (%)", "setting": "[2]", "result": "17% and 7%"}, {"measurement": "Total Cell Count", "setting": "[2]", "result": "161 and 156"}, {"measurement": "Population Apoptotic (%)", "setting": "[3]", "result": "63% and 48%"}, {"measurement": "Population Fragmented Nuclei (%)", "setting": "[3]", "result": "11% and 14%"}, {"measurement": "Population Healthy Nuclei (%)", "setting": "[3]", "result": "64% and 67%"}, {"measurement": "Population Hoechst High Intensity Objects (%)", "setting": "[3]", "result": 0, "unit": "%"}, {"measurement": "Population Membrane Permeable-Phenotype (%)", "setting": "[3]", "result": "2% and 4%"}, {"measurement": "Population Mitochondria Different-Phenotype (%)", "setting": "[3]", "result": "0% and 3%"}, {"measurement": "Population Mitotic Cells (%)", "setting": "[3]", "result": "36% and 51%"}, {"measurement": "Population Normal (%)", "setting": "[3]", "result": 100, "unit": "%"}, {"measurement": "Population Pyknosed Nuclei (%)", "setting": "[3]", "result": "23% and 18%"}, {"measurement": "Population Tubulin-Different-Phenotype (%)", "setting": "[3]", "result": "11% and 9%"}, {"measurement": "Total Cell Count", "setting": "[3]", "result": "171 and 247"}, {"measurement": "Population Apoptotic (%)", "setting": "[4]", "result": "40% and 57%"}, {"measurement": "Population Fragmented Nuclei (%)", "setting": "[4]", "result": "14% and 16%"}, {"measurement": "Population Healthy Nuclei (%)", "setting": "[4]", "result": "71% and 70%"}, {"measurement": "Population Hoechst High Intensity Objects (%)", "setting": "[4]", "result": 0, "unit": "%"}, {"measurement": "Population Membrane Permeable-Phenotype (%)", "setting": "[4]", "result": 7, "unit": "%"}, {"measurement": "Population Mitochondria Different-Phenotype (%)", "setting": "[4]", "result": "1% and 0%"}, {"measurement": "Population Mitotic Cells (%)", "setting": "[4]", "result": "59% and 42%"}, {"measurement": "Population Normal (%)", "setting": "[4]", "result": 100, "unit": "%"}, {"measurement": "Population Pyknosed Nuclei (%)", "setting": "[4]", "result": 13, "unit": "%"}, {"measurement": "Population Tubulin-Different-Phenotype (%)", "setting": "[4]", "result": "16% and 11%"}, {"measurement": "Total Cell Count", "setting": "[4]", "result": "158 and 160"}, {"measurement": "Population Apoptotic (%)", "setting": "[5]", "result": "69% and 74%"}, {"measurement": "Population Fragmented Nuclei (%)", "setting": "[5]", "result": "15% and 18%"}, {"measurement": "Population Healthy Nuclei (%)", "setting": "[5]", "result": "65% and 68%"}, {"measurement": "Population Hoechst High Intensity Objects (%)", "setting": "[5]", "result": 0, "unit": "%"}, {"measurement": "Population Membrane Permeable-Phenotype (%)", "setting": "[5]", "result": "7% and 4%"}, {"measurement": "Population Mitochondria Different-Phenotype (%)", "setting": "[5]", "result": 0, "unit": "%"}, {"measurement": "Population Mitotic Cells (%)", "setting": "[5]", "result": "30% and 25%"}, {"measurement": "Population Normal (%)", "setting": "[5]", "result": 100, "unit": "%"}, {"measurement": "Population Pyknosed Nuclei (%)", "setting": "[5]", "result": "19% and 12%"}, {"measurement": "Population Tubulin-Different-Phenotype (%)", "setting": "[5]", "result": "12% and 5%"}, {"measurement": "Total Cell Count", "setting": "[5]", "result": "172 and 253"}, {"measurement": "Population Apoptotic (%)", "setting": "[6]", "result": "61% and 94%"}, {"measurement": "Population Fragmented Nuclei (%)", "setting": "[6]", "result": "17% and 18%"}, {"measurement": "Population Healthy Nuclei (%)", "setting": "[6]", "result": "70% and 71%"}, {"measurement": "Population Hoechst High Intensity Objects (%)", "setting": "[6]", "result": 0, "unit": "%"}, {"measurement": "Population Membrane Permeable-Phenotype (%)", "setting": "[6]", "result": "4% and 6%"}, {"measurement": "Population Mitochondria Different-Phenotype (%)", "setting": "[6]", "result": 0, "unit": "%"}, {"measurement": "Population Normal (%)", "setting": "[6]", "result": 100, "unit": "%"}, {"measurement": "Population Pyknosed Nuclei (%)", "setting": "[6]", "result": "11% and 10%"}, {"measurement": "Population Tubulin-Different-Phenotype (%)", "setting": "[6]", "result": 8, "unit": "%"}, {"measurement": "Total Cell Count", "setting": "[6]", "result": "151 and 170"}]}]}
